{"source": "paper PMC8603004", "about": "(EFSA Journal, 2021)", "key": {"[1]": {"test": "ADME of 14C‐3‐NOP following single or multiple oral administration", "assay_type": "in vivo, rat", "conditions": "500 mg/kg 14C‐3‐NOP, 1 h"}, "[2]": {"test": "Second in vivo toxicokinetic study, metabolic profile in gut and plasma", "parameters": "species or system male Wistar rats", "conditions": "urine 0 to 2 h of one animal, after 500 mg/kg bw 14C‐3‐NOP", "method_in_brief": "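Single oral dose of 500 mg/kg bw 14C-labelled test compound to male Wistar rats. One animal per time point was killed at 1, 2 and 3 h post-dose and blood was collected. Stomach, small intestine, caecum and colon contents were removed for total radioactivity. Metabolites were characterised by NMR and/or LC/MS.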"}, "[3]": {"tested_on": "testes and epididymides; Sertoli cells", "test": "Mechanistic toxicity studies", "parameters": "species or system rats, dogs and non‐human primates"}, "[4]": {"test": "First in vivo toxicokinetic study", "parameters": "species or system male Wistar rats", "conditions": "after 500 mg/kg bw 14C‐3‐NOP", "method_in_brief": "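Male Wistar rats received a single oral dose of 500 mg/kg bw 14C-labelled test compound under OECD TG 417 and were killed 48 h post-dose. Total radioactivity was measured in plasma, excreta and selected organs and tissues. Tissue levels were expressed as μg test-compound-eq/g and recovery as % of applied dose.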"}, "[5]": {"tested_on": "whole blood human lymphocytes", "test": "In vitro micronucleus test of NOPA", "assay_type": "cell-based", "conditions": "229 to 1,321 μg/mL, with and without metabolic activation", "method_in_brief": "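GLP micronucleus test (OECD TG 487) on the metabolite (purity 98.4%) in human whole-blood lymphocytes. Three concentrations from 229 to 1,321 μg/mL (top about 10 mmol/L) were analysed. Treatments were a short exposure (4 + 20 h recovery) with and without metabolic activation, and a continuous treatment without activation. Micronuclei were scored.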"}, "[6]": {"test": "Consumer exposure calculation to NOPA"}, "[7]": {"tested_on": "Salmonella Typhimurium strains TA1535, TA1537, TA98, TA100, and Escherichia coli strain WP2 uvrA", "test": "Bacterial reverse mutation assay of NOPA", "assay_type": "cell-based", "conditions": "strains TA1535 and TA100, presence and absence of S9 mix, up to 5,000 μg/plate", "method_in_brief": "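Plate-incorporation reverse mutation test on the metabolite in S. Typhimurium TA1535, TA1537, TA98 and TA100 and E. coli WP2 uvrA, with and without liver microsomal activation. Concentrations were 3, 10, 33, 100, 333, 1,000, 2,500 and 5,000 μg/plate. Each concentration and each control was plated in triplicate, and positive and negative controls were included.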"}, "[8]": {"test": "ADME in four lactating cows", "assay_type": "in vivo"}, "ADME in a lactating goat": {"test": "ADME in a lactating goat", "assay_type": "in vivo"}, "[9]": {"test": "Tolerance study in dairy cows", "assay_type": "in vivo", "conditions": "female, Holstein Friesian, cattle, liver, kidney, muscle, fat, oral"}, "[10]": {"tested_on": "Holstein Friesian dairy cows", "test": "Tolerance study in dairy cows", "assay_type": "in vivo"}, "[11]": {"test": "Feeding study 1 in beef cattle, NOPA in plasma", "assay_type": "in vivo", "conditions": "bovine, oral, 284 mg/kg"}, "[12]": {"test": "Second goat experiment, pre‐dosed 5 days", "assay_type": "in vivo, lactating goat"}, "[13]": {"tested_on": "peripheral blood reticulocytes", "test": "In vivo micronucleus assay of NOPA in peripheral blood reticulocytes", "parameters": "species or system Fischer 344 Big Blue rats", "conditions": "days 4 and 29", "method_in_brief": "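Fischer 344 Big Blue rats, six per sex per group, were given the metabolite by oral gavage once daily for 28 days at 10 mL/kg in phosphate-buffered saline, pH 7.4. Males received 0, 150, 300 or 600 mg/kg bw/day and females 0, 250, 500 or 1,000 mg/kg bw/day. Peripheral blood was sampled on days 4 and 29, and micronucleated reticulocytes were counted by flow cytometry. Kit positive-control samples were run; there was no concurrent positive group.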"}, "[14]": {"test": "28‐day oral gavage study with toxicokinetic evaluation of NOPA", "assay_type": "in vivo, CByB6F1 Hybrid mice", "conditions": "CByB6F1 Hybrid, mouse, plasma, oral, 700 mg/kg"}, "CByB6F1 Hybrid mice": {"tested_on": "CByB6F1 Hybrid mice", "test": "28‐day oral gavage study with toxicokinetic evaluation of NOPA", "assay_type": "in vivo", "conditions": "both sexes"}}, "note": "Several values for one entry are separate records, joined by “and”; a condition that tells them apart may be missing. Equal values may be shown once."}
{"smiles": "O=C(O)CCO", "note": "[3‐HPA, 3‐hydroxy‐propionic acid]", "values": [{"measurement": "Metabolite in epididymis", "setting": "[1]", "value": 60, "unit": "% TRR"}, {"measurement": "Metabolite in testes", "setting": "[1]", "value": 84, "unit": "% TRR"}, {"measurement": "Metabolite in the small intestine", "setting": "[1]; females", "value": "46.5 % of TRR"}, {"measurement": "Metabolite in the small intestine", "setting": "[1]; males", "value": "34.8 % of TRR"}, {"measurement": "Urinary metabolite, share of the urine radioactivity", "setting": "[2]", "value": 58, "unit": "%"}, {"measurement": "Testicular/epididymal findings", "setting": "[3]; 10 days after sc administration", "value": "absence of any testicular/epididymal abnormality"}, {"measurement": "Urinary metabolite, share of the dose administered", "setting": "[4]", "value": 7.2, "unit": "%"}, {"measurement": "Urinary metabolite, share of the urine radioactivity", "setting": "[4]", "value": 47.5, "unit": "%"}]}
{"smiles": "O=C(O)CCO[N+](=O)[O-]", "note": "[NOPA, 3‐nitrooxypropionic acid]", "values": [{"measurement": "Frequency of micronuclei", "setting": "[5]", "value": "No significant increase in the frequency of micronuclei"}, {"measurement": "Consumer exposure, maximum HRP", "setting": "[6]; Adolescents", "value": 0.2260, "unit": "μg/kg bw per day"}, {"measurement": "Consumer exposure, maximum HRP", "setting": "[6]; Adults", "value": 0.1293, "unit": "μg/kg bw per day"}, {"measurement": "Consumer exposure, maximum HRP", "setting": "[6]; Elderly", "value": 0.1162, "unit": "μg/kg bw per day"}, {"measurement": "Consumer exposure, maximum HRP", "setting": "[6]; Infants", "value": 0.4542, "unit": "μg/kg bw per day"}, {"measurement": "Consumer exposure, maximum HRP", "setting": "[6]; Other children", "value": "0.6 μg/kg bw per day and 0.5952 μg/kg bw per day"}, {"measurement": "Consumer exposure, maximum HRP", "setting": "[6]; Toddlers", "value": 0.4674, "unit": "μg/kg bw per day"}, {"measurement": "Consumer exposure, maximum HRP", "setting": "[6]; Very elderly", "value": 0.1266, "unit": "μg/kg bw per day"}, {"measurement": "Maximum HRP as share of the established ADI", "setting": "[6]; other children, ADI 1 mg/kg bw per day", "value": 0.06, "unit": "%"}, {"measurement": "Gene mutations in bacteria", "setting": "[7]", "value": "induced gene mutations by base pair substitutions"}, {"measurement": "Amount in urine, not detected above the LOQ", "setting": "[8]; any urine sample", "value": "≤ 0.1 % of the dose"}, {"measurement": "3‐NOP and NOPA in total excreta, worst‐case scenario", "setting": "[8]; dairy cows", "value": "≤ 0.2", "unit": "%"}, {"measurement": "Residue in milk, not found above the LOQ", "setting": "[8]; in vivo", "value": "< 8", "unit": "μg 3‐NOP‐equivalents/kg"}, {"measurement": "Residue in tissues, not found above the LOQ", "setting": "[8]; in vivo", "value": "< 21", "unit": "μg 3‐NOP‐equivalents/kg"}, {"measurement": "Nitrate esters in milk, not detectable (LOD)", "setting": "ADME in a lactating goat; milk collected 0–8 h post‐dose", "value": "< 0.82", "unit": "mg 3‐NOP‐equivalent/kg"}, {"measurement": "Nitrate esters in milk, not detectable (LOD)", "setting": "ADME in a lactating goat; milk collected 8–24 h post‐dose", "value": "< 0.43", "unit": "mg 3‐NOP‐equivalent/kg"}, {"measurement": "concentration at 57 day", "setting": "[9]", "value": "< 5", "unit": "ng/g"}, {"measurement": "NOPA in milk, median of samples above 1 μg/kg", "setting": "[10]; 80 mg 3‐NOP/kg feed DM", "value": 1.74, "unit": "µg/kg"}, {"measurement": "NOPA in milk, median of samples above 1 μg/kg", "setting": "[10]; 100 mg 3‐NOP/kg feed DM, 7 cows", "value": 1.52, "unit": "µg/kg"}, {"measurement": "Urinary metabolite, share of the urine radioactivity", "setting": "[2]", "value": 20, "unit": "%"}, {"measurement": "Susceptibility of Sertoli cells from dogs", "setting": "[3]; ex vivo/in vitro cultures of seminiferous tubuli", "value": "not susceptible"}, {"measurement": "concentration at 180 min", "setting": "[11]", "value": "22.3 to 207", "unit": "ng/mL"}, {"measurement": "Nitrate esters in the aqueous phase of plasma, not detectable (LOD)", "setting": "[12]; LOD ≤ 0.07", "value": "< 0.07", "unit": "mg/kg"}, {"measurement": "Nitrate esters in the aqueous milk fraction, not detectable (LOD)", "setting": "[12]; LOD ≤ 0.21", "value": "< 0.21", "unit": "mg/kg"}, {"measurement": "Incidence of MN‐RETs", "setting": "[13]", "value": "No significant increases in the incidence of MN‐RETs"}, {"measurement": "half-life", "setting": "[14]; female", "value": "42 to 72", "unit": "min"}, {"measurement": "half-life", "setting": "[14]; male", "value": "30 to 84", "unit": "min"}, {"measurement": "Time of rapid increase of NOPA plasma concentration", "setting": "CByB6F1 Hybrid mice", "value": "< 1", "unit": "h"}]}
{"smiles": "O=C(O)C1OC(OCCCO[N+](=O)[O-])C(O)C(O)C1O", "note": "(stereo not shown) [glucuronide of 3‐NOP]", "values": [{"measurement": "Urinary metabolite, share of the urine radioactivity", "setting": "[2]", "value": 11, "unit": "%"}]}
